SKN-1 block = blocks SKN-1 activity in C. elegans; C. elegans VP596 Pgst-4::GFP/RFP ratio, acrylamide-induced, 24 h; 360,000 tested, 0.49% active; AID 624304; inhibition, % at 21.8 µM;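 active = interference check ratio from 0.5 to 1.5 plus GFP to RFP signal ratio inhibition reaching or exceeding a fixed threshold, cut at about 30% in these data, passing the limit was not always enough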
eIF4H inh = inhibitors of RNA binding by human eIF4H; eIF4H fluorescence polarization binding assay; Q15056; 290,000 tested, 0.94% active; inhibition, % at 35 µM; AID 2012;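 note: calls also rest on retests at 20 µM and on dose response follow-up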
PABP polyA inh = PABP-poly(A) binding inhibition. 290,000 tested, 1% active. inhibition, % at 35 µM. P11940. PABP-poly(A) RNA binding, fluorescence polarization;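 note: calls also rest on retests at 20 µM and on dose response follow-up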
Target sequence (P11940 whole entry, looked up): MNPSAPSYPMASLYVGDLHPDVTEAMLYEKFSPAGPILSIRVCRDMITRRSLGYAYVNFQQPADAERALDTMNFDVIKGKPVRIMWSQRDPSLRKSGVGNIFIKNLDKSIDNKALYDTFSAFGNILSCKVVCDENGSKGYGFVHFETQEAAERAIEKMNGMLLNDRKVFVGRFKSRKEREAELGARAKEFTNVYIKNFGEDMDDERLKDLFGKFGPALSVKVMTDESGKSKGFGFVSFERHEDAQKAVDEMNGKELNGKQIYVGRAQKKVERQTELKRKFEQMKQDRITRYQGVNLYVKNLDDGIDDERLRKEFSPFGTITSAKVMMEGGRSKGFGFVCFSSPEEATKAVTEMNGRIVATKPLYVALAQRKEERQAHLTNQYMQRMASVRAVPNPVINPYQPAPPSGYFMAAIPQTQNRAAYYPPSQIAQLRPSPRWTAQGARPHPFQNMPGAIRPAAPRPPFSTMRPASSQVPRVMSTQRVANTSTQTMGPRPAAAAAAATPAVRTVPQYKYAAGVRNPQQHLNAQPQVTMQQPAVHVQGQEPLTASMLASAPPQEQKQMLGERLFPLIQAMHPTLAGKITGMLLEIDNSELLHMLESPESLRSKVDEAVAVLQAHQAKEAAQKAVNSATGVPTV
MT1-MMP act inh = blocks activation of human MT1-MMP; GFP/RFP ratio change, % at 20 µM; HT1080 RFP-PRO-GFP cells, GFP/RFP ratio fluorescence, overnight; percent of plate control window, DMSO zero; 360,000 tested, 0.061% active; AID 651647; P50281;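 active = GFP/RFP ratio change of at least 30% with cell ATP level not reduced by more than half and red fluorescence within 50% of control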
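Assay system: HT1080 RFP-PRO-GFP cells. Benchmarks: DMSO vehicle wells and RFP-L50D-GFP reporter cell wells. Times: overnight cell settling, then overnight compound exposure, 37 °C, 5% CO2. Compound: 20 µM single dose, 1% DMSO. Read-out basis: GFP/RFP fluorescence ratio.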
PABP1 MLLE inh = blocks PAM2 peptide binding to the PABP1 MLLE domain; P11940; GST-MLLE / FITC-PAM2 fluorescence polarization; inhibition, % at 20 µM; 360,000 tested, 0.36% active; in the data active = inhibition above about 35%, passing the limit was not always enough;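 note: plate controls were DMSO wells with GST-MLLE for no effect and wells lacking GST-MLLE protein for full effect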
Starred values were filed as active, the others as inactive. Hits are enriched below; roughly 1.7% of the tested compounds scored in any of these assays. Unless noted, the rule behind the calls is not given here.

Cn1c(=O)n(C)c2cc(/C=C(/C#N)C(=O)NCc3ccco3)ccc21 was read as SKN-1 block 97.5*, eIF4H inh -5.8, PABP polyA inh 3.0, MT1-MMP act inh 3.0 and PABP1 MLLE inh -1.6.
For COc1ccc(S(=O)(=O)N2CCN(CC(=O)NC(Cc3ccccc3)C(C)=O)CC2)cc1 (stereo not given) the results were SKN-1 block 10.1, MT1-MMP act inh -0.5 and PABP1 MLLE inh -3.9.
For Cc1noc(C)c1-c1csc(N2CCC(C(N)=O)CC2)n1 the results were SKN-1 block 6.3, MT1-MMP act inh 4.3 and PABP1 MLLE inh 39.8*.
CCOC(=O)C1=CC[C@@H](c2ccccc2)N(S(=O)(=O)c2ccc(C)cc2)[C@@H]1C#N was read as SKN-1 block 5.9 and MT1-MMP act inh 7.7.
For CCCOc1ccc(C(=O)Nc2ccc(Cl)cn2)cc1 the results were SKN-1 block 41.5*, eIF4H inh 2.6, PABP polyA inh -2.7, MT1-MMP act inh 1.2 and PABP1 MLLE inh 5.5.
Screening O=C(Cc1ccc(S(=O)(=O)N2CCOCC2)s1)Nc1ccc2c(c1)CCC2 returned SKN-1 block 24.3, eIF4H inh 0.7, PABP polyA inh 3.3, MT1-MMP act inh 2.7 and PABP1 MLLE inh -8.5.
`O=C(Cc1cccc([N+](=O)[O-])c1)Nc1ccc(C(=O)N2CCCCC2)cc1` gave SKN-1 block 20.7, MT1-MMP act inh 0.4 and PABP1 MLLE inh 1.8.
For CSc1ncnc2c1ncn2CCCNCCCN1CCCC1=O the results were SKN-1 block -0.2, MT1-MMP act inh -0.1 and PABP1 MLLE inh -0.8.
For COc1ccccc1N(C)S(=O)(=O)c1ccc(C)c(C(=O)NC(C)c2ccccn2)c1 (stereo not given) the results were SKN-1 block -5.2, MT1-MMP act inh 6.3 and PABP1 MLLE inh -27.0.
For CCOC(=O)c1cccc(-n2cccc2/C=C2\NC(=O)N(CC(=O)O)C2=O)c1 the results were SKN-1 block 11.1, MT1-MMP act inh -0.4 and PABP1 MLLE inh -1.3.
CC(C)NC(=O)NC(=O)COc1ccc(Br)cc1Br was read as SKN-1 block 1.1, eIF4H inh 1.0, PABP polyA inh -9.4, MT1-MMP act inh 4.7 and PABP1 MLLE inh 6.7.
CC1CCCN(C(=O)C2CCN(S(=O)(=O)c3ccc4c(c3)CC(C)N4C(=O)C3CC3)CC2)C1 (stereo not given) was read as SKN-1 block 0.3, eIF4H inh 13.6, PABP polyA inh 21.9, MT1-MMP act inh -0.7 and PABP1 MLLE inh 0.1.
`COCc1cc(C)nc(SCC(=O)Nc2ccc(C)c(C)c2)c1C#N` gave SKN-1 block 45.3*, eIF4H inh -2.4, PABP polyA inh -6.4, MT1-MMP act inh -4.8 and PABP1 MLLE inh 15.6.
Screening CCN(C(=O)COC(=O)c1cc(-c2cccc3ccccc23)nc2ccccc12)C1CCS(=O)(=O)C1 (stereo not given) returned SKN-1 block 39.5*, eIF4H inh inconclusive, PABP polyA inh -7.8, MT1-MMP act inh -5.2 and PABP1 MLLE inh 0.1.
Screening COCc1c(C(=O)OCC(=O)NCc2ccco2)oc2ccccc12 returned SKN-1 block 4.9, MT1-MMP act inh -2.4 and PABP1 MLLE inh -33.6.
Screening Cc1c(CN2CCCC(C(=O)Nc3cccc(-n4cccn4)c3)C2)cnn1C (stereo not given) returned SKN-1 block 35.8*, eIF4H inh -3.4, PABP polyA inh 6.1, MT1-MMP act inh -2.3 and PABP1 MLLE inh 0.4.
Screening Cc1cc(O)c(/C=N/OCc2ccc(Cl)cc2Cl)c(=O)o1 returned SKN-1 block -5.3, eIF4H inh -9.5, PABP polyA inh -1.5, MT1-MMP act inh 0.5 and PABP1 MLLE inh -3.8.
CCOC(=O)N1CCN(c2nc3ccccc3nc2C(C#N)C(=O)NCCc2ccccc2)CC1 (stereo not given) was read as SKN-1 block -52.2, eIF4H inh 45.7, PABP polyA inh 53.4*, MT1-MMP act inh -6.2 and PABP1 MLLE inh -6.0.
`Cc1cc(OCc2cccc(Cl)c2)c(C)cc1CN1CCOCC1` gave SKN-1 block 72.3*, eIF4H inh -4.3, PABP polyA inh 0.4, MT1-MMP act inh -2.3 and PABP1 MLLE inh 1.8.
`Nc1cc2c(cc1[N+](=O)[O-])OCO2` gave SKN-1 block -0.1, eIF4H inh 84.3, PABP polyA inh 40.6*, MT1-MMP act inh 6.2 and PABP1 MLLE inh 1.6.
